Results gathered from unrelated publications.
Lines come from different studies, so protocols differ. In brackets after ≈: the same amount, converted by molar mass.

SMILES | tested on | assay | test system | setting | measurement | value
O=[N+]([O-])c1ccc(-c2nc3ccccc3n2Cc2ccccc2)cc1 | human Rhabdomyosarcoma cell | cell growth or viability, MTT | – | – | IC50 | 7.44 µM
CC(C)Oc1c(NC(=O)c2ccc(NC(=O)[C@H](CC(N)=O)NC(=O)c3ccc(NC(=O)c4ccc(C#N)cn4)cc3)cc2)ccc(C(=O)Nc2ccc(C(=O)O)cc2)c1O | Serratia marcescens | microbial growth | DSM30121 | – | MIC | > 64 µg/mL
CN(C)c1ccc(O)c2c1C[C@H]1C[C@H]3[C@H](N(C)C)C(O)=C(C(N)=O)C(=O)[C@@]3(O)C(O)=C1C2=O | Enterobacter cloacae | microbial growth, broth dilution | ATCC13047 | – | MIC | 2 µg/mL (≈ 4.37 µM)
CC1(C)S[C@@H]2[C@H](NC(=O)[C@H](N)c3ccccc3)C(=O)N2[C@H]1C(=O)O | Enterococcus gallinarum | microbial growth, broth dilution | GALLINARUM | – | MIC | 8 µg/mL (≈ 22.9 µM)
C[C@@H](Oc1cc(-c2cnn(C3CCNCC3)c2)cnc1N)c1c(Cl)ccc(F)c1Cl | NCI-H3122 | cell growth or viability, MTT | – | 1 µg/mL, 72 h | inhibition | 77.5%
C/C=C(\C)c1cc(O)c(C)c(OC(=O)c2c(C)cc(O)c(Cl)c2O)c1 | Enterococcus gallinarum | microbial growth, broth dilution | GALLINARUM | – | MIC | 8 µg/mL (≈ 22.1 µM)
Oc1ccccc1-c1nc2ccccc2[nH]1 | human Rhabdomyosarcoma cell | cell growth or viability, MTT | – | 48 h | IC50 | 15.4 µM
CCCc1nc(N(C)C)c2c(c1O)C(=O)C1=C(O)[C@]3(O)C(=O)C(C(N)=O)=C(O)[C@@H](N(C)C)[C@@H]3C[C@@H]1C2.Cl.Cl | Enterobacter cloacae | microbial growth, broth dilution | ATCC13047 | – | MIC | > 32 µg/mL
C=CCn1c(-c2ccc([N+](=O)[O-])cc2)nc2ccccc21 | human Rhabdomyosarcoma cell | cell growth or viability, MTT | – | – | IC50 | 32.6 µM
CN(C)[C@@H]1C(O)=C(C(N)=O)C(=O)[C@@]2(O)C(O)=C3C(=O)c4c(O)c(-c5ccccc5)nc(Cl)c4C[C@H]3C[C@@H]12.Cl | Enterobacter cloacae | microbial growth, broth dilution | ATCC13047 | – | MIC | > 32 µg/mL
CC(=O)O[C@H]1C(=O)[C@@]2(C)[C@H]([C@H](OC(=O)c3ccccc3)[C@]3(O)C[C@H](OC(=O)[C@H](O)[C@@H](NC(=O)c4ccccc4)c4ccccc4)C(C)=C1C3(C)C)[C@]1(OC(C)=O)CO[C@@H]1C[C@@H]2O | human Rhabdomyosarcoma cell | cell growth or viability, MTT | – | 48 h | IC50 | 6.13 µM
Cc1cc(Nc2ncc(Cl)c(Nc3ccccc3S(=O)(=O)C(C)C)n2)c(OC(C)C)cc1C1CCNCC1 | NCI-H3122 | cell growth or viability, MTT | – | 2 µg/mL, 72 h | inhibition | 90.7%
